pEC50, pIC50, pKi: −log10 of the molar value.
Legend:
[1] = target: Glutamate receptor ionotropic, kainate 2 (Rattus norvegicus, UniProt P42260); assay: Displacement of [3H[SYM2081 from rat recombinant GluK2(VCR)a expressed in […] cells; assay type: cell-based
In short: (§1)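 Competition binding to membranes from Sf9 cells infected with recombinant baculovirus encoding rat GluK subunits. Radioligand 1-5 nM [3H]SYM2081 (47.9 Ci/mmol), 12-16 ligand concentrations. At least three experiments, each in triplicate, reported as Ki mean ± SEM.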

[2] = target: Glutamate receptor ionotropic, kainate 3 (Rattus norvegicus, UniProt P42264); assay: Displacement of [3H[SYM2081 from rat recombinant GluK3a expressed in […] cells; assay type: cell-based; in short: as §1
Chain of Glutamate receptor ionotropic, kainate 3 (P42264 whole entry): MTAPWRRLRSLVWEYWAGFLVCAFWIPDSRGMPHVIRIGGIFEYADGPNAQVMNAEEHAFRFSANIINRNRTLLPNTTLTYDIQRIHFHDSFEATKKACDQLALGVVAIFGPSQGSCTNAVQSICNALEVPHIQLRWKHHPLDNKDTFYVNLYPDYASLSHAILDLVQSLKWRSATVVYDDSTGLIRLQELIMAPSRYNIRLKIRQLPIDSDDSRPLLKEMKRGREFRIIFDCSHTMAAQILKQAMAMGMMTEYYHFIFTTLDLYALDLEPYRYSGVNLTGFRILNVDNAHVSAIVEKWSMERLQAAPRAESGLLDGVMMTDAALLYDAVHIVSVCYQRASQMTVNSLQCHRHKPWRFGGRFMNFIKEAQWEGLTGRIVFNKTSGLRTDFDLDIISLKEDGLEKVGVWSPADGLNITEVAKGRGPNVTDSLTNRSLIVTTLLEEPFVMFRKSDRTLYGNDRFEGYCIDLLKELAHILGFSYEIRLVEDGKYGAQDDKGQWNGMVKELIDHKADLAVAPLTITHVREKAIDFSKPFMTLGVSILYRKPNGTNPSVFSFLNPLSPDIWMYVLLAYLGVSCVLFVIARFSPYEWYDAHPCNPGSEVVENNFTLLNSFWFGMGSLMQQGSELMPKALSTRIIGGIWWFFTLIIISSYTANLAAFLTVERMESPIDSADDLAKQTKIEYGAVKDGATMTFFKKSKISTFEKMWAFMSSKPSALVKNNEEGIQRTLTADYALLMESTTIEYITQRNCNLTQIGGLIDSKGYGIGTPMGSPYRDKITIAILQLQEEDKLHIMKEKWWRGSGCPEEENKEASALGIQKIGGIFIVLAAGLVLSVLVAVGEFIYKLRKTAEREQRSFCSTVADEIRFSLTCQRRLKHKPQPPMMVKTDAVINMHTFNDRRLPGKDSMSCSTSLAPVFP

Glutamate receptor 2 [3] = target: T1, Glutamate receptor 2 (Rattus norvegicus, UniProt P19491); assay: Displacement of [3H[AMPA from rat recombinant GluA2(R)o expressed in […] cells; assay type: cell-based
[4] = Displacement of [3H]KA from kainate receptor in rat brain membrane; assay type: cell membranes
In short: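 Rat cortical synaptosomal membranes, competition with 5 nM [3H]KA (58.0 Ci/mmol). IC50 given as the antilog of the mean log value from three individual experiments.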

[5] = Displacement of [3H]AMPA from AMPA receptor in rat brain membrane; assay type: cell membranes
In short: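 Rat cortical synaptosomal membranes, competition with 5 nM [3H]AMPA (55.5 Ci/mmol). IC50 given as the antilog of the mean log value from three individual experiments.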

Glutamate receptor 1 [6] = target: T2, Glutamate receptor 1 (Rattus norvegicus, UniProt P19490); assay: Agonist activity at rat recombinant GluA1i expressed in Xenopus laevis oocytes by two-electrode voltage clamp assay; assay type: functional, cell-based, Oocyte
T2 sequence (P19490 whole entry, canonical isoform): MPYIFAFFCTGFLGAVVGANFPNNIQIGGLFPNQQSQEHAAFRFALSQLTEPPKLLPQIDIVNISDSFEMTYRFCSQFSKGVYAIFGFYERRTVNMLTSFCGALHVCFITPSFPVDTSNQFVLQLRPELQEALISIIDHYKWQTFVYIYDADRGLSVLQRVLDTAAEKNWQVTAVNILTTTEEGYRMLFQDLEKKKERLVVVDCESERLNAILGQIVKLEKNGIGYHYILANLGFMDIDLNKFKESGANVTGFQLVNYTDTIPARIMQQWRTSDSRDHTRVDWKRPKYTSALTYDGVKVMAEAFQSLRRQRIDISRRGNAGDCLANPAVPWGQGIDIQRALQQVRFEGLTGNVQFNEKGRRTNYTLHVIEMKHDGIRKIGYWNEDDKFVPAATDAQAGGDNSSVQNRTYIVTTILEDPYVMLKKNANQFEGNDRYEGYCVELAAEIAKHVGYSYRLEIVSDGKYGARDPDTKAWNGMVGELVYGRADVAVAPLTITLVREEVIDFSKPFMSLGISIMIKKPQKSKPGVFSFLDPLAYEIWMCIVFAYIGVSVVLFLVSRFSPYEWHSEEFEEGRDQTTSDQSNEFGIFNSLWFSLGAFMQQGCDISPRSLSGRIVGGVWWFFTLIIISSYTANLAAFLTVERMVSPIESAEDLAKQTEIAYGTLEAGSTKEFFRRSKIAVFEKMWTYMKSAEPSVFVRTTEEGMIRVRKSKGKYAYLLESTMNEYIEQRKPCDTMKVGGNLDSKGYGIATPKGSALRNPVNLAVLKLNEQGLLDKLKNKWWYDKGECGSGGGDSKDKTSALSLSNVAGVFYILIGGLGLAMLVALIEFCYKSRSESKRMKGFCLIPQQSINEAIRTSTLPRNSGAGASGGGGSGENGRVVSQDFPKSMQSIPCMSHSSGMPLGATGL
In short: (§2)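 Rat homomeric flip-isoform GluA subunits expressed in Xenopus laevis oocytes, measured by two-electrode voltage clamp. Highest concentration tested 3 mM. Responses normalized to the maximum response in each oocyte. Three to five experiments per receptor, each in duplicate. EC50 obtained by fitting I = Imax/(1 + (10^logEC50/10^log[A])^nH), giving Imax and Hill coefficient.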

Glutamate receptor 3 [7] = target: T3, Glutamate receptor 3 (Rattus norvegicus, UniProt P19492); assay: Displacement of [3H[AMPA from rat recombinant GluA3o expressed in […] cells; assay type: cell-based
T3 sequence (P19492 whole entry): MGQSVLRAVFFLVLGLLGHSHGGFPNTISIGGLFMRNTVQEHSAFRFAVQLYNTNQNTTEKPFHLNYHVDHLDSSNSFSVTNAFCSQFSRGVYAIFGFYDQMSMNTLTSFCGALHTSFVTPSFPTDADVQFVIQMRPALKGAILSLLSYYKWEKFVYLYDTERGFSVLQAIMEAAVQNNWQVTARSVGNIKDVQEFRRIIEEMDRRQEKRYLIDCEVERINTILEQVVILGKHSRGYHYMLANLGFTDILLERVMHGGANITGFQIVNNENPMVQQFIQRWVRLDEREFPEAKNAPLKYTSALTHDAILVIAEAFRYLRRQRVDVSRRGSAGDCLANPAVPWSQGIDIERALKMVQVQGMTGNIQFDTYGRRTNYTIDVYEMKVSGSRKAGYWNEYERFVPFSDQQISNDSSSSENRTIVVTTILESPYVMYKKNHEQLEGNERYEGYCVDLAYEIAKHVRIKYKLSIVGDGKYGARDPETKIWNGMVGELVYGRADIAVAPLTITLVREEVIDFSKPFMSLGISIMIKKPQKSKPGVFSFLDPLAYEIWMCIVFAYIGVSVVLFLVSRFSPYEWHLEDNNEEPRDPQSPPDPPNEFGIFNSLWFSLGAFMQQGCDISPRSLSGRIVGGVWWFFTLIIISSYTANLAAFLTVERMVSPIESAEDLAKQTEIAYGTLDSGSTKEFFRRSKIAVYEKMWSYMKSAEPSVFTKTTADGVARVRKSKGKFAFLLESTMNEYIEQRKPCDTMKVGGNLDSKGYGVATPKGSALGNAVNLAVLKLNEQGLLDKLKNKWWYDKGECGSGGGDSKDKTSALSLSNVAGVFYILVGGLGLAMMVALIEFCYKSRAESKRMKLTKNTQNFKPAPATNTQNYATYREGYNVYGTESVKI
In short: (§3)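 Competition binding to membranes from Sf9 cells infected with recombinant baculovirus encoding rat flop GluA subunits. Radioligand 2-5 nM (RS)-[3H]AMPA, 12-16 ligand concentrations. At least three experiments, each in triplicate, reported as Ki mean ± SEM.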

Glutamate NMDA receptor = assay: Displacement of [3H]CGP39653 from NMDA receptor in rat brain membrane; assay type: cell membranes
[8] = target: Glutamate receptor ionotropic, kainate 1 (Rattus norvegicus, UniProt P22756); assay: Displacement of [3H[SYM2081 from rat recombinant GluK1(Q)1b expressed in […] cells; assay type: cell-based
Chain of Glutamate receptor ionotropic, kainate 1 (P22756 whole entry): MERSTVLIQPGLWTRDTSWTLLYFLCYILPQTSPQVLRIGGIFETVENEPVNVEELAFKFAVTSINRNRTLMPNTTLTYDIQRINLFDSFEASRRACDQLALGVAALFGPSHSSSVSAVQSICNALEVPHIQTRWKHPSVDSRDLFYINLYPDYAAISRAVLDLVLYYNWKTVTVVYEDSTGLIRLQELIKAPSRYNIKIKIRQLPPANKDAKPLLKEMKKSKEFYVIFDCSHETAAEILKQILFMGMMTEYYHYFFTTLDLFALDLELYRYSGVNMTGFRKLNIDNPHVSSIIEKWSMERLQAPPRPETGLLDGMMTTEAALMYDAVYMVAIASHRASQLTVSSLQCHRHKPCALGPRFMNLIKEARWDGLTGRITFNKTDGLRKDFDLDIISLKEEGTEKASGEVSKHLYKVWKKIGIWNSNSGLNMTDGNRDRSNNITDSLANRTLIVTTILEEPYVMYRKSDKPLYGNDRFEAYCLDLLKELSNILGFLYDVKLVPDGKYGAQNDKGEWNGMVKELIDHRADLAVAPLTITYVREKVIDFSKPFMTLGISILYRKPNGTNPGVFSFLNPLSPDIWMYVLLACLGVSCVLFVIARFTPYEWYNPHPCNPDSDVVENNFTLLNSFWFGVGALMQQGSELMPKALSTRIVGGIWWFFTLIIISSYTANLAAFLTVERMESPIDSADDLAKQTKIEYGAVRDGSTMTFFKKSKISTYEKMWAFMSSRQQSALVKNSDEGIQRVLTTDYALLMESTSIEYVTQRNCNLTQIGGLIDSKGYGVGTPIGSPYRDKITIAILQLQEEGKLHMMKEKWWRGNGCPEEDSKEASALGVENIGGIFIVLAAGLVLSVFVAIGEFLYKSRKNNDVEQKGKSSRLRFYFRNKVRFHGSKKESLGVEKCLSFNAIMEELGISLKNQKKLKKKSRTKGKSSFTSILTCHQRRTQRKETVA

Glutamate receptor 1 [9] = target: T2, Glutamate receptor 1; assay: Displacement of [3H[AMPA from rat recombinant GluA1o expressed in […] cells; assay type: cell-based; in short: as §3
Glutamate receptor 4 [10] = target: T4, Glutamate receptor 4 (Rattus norvegicus, UniProt P19493); assay: Displacement of [3H[AMPA from rat recombinant GluA4o expressed in […] cells; assay type: cell-based; in short: as §3
T4 sequence (P19493 whole entry): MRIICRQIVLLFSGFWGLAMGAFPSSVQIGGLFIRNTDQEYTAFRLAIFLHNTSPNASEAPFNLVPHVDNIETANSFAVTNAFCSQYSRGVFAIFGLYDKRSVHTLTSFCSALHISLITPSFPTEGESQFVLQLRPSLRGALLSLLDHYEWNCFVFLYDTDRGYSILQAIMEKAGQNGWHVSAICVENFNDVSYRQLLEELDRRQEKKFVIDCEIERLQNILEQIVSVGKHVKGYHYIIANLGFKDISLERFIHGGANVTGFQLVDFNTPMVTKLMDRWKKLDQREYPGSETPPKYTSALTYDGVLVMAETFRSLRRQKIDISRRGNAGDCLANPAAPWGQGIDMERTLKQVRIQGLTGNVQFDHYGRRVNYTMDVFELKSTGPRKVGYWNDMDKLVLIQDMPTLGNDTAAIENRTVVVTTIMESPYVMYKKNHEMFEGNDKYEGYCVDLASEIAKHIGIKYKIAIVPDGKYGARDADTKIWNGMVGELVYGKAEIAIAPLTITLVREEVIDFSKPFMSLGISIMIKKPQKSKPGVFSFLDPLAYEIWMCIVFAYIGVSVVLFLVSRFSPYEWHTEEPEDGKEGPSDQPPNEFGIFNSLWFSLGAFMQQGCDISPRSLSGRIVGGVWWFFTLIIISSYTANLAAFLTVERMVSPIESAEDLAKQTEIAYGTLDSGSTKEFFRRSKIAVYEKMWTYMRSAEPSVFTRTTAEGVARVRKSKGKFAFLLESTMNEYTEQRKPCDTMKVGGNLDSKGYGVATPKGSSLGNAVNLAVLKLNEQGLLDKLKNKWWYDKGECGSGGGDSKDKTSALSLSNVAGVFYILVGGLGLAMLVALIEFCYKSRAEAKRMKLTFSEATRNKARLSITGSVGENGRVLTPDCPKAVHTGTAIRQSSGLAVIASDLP

Glutamate receptor 2 [11] = target: Glutamate receptor 2 (Homo sapiens, UniProt P42262); assay: Displacement of [3H]AMPA from GluA2-S1S2 receptor
Glutamate receptor 2 [12] = target: T1, Glutamate receptor 2; assay: Agonist activity at rat recombinant GluA2(Q)i expressed in Xenopus laevis oocytes by two-electrode voltage clamp assay; assay type: functional, cell-based, Oocyte
In short: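 Homomeric rat GluA2(Q) flip receptors expressed in Xenopus laevis oocytes and recorded by two-electrode voltage clamp. Agonist-evoked currents were normalised to the maximum response in each oocyte. EC50 was obtained by fitting the concentration-response data to a logistic equation giving Imax and the Hill coefficient.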

Glutamate receptor 4 [13] = target: T4, Glutamate receptor 4; assay: Agonist activity at rat recombinant GluA4i expressed in Xenopus laevis oocytes by two-electrode voltage clamp assay; assay type: functional, cell-based, Oocyte; in short: as §2
Glutamate receptor 3 [14] = target: T3, Glutamate receptor 3; assay: Agonist activity at rat recombinant GluA3i expressed in Xenopus laevis oocytes by two-electrode voltage clamp assay; assay type: functional, cell-based, Oocyte; in short: as §2

SMILES | pKi [1] | pKi [2] | pKi (Glutamate receptor 2 [3]) | pIC50 [4] | pIC50 [5] | pEC50 (Glutamate receptor 1 [6]) | pKi (Glutamate receptor 3 [7]) | pKi (Glutamate NMDA receptor) | pKi [8] | pKi (Glutamate receptor 1 [9]) | pKi (Glutamate receptor 4 [10]) | pKi (Glutamate receptor 2 [11]) | pEC50 (Glutamate receptor 2 [12]) | pEC50 (Glutamate receptor 4 [13]) | pEC50 (Glutamate receptor 3 [14])
Cc1onc(O)c1C[C@H](N)C(=O)O [(S)-AMPA] | < 3.00 | 4.37 | – | – | – | – | – | – | – | – | – | – | – | – | –
NC(Cc1onc(O)c1Cl)C(=O)O (racemic) | < 4.00 | 4.04 | 6.43 | < 4.00 | 6.66 | 5.33 | 4.56 | 4.74 | 5.17 | 6.89 | 4.92 | – | – | – | –
O=C(O)C1Cc2c(O)noc2CN1 (racemic) | – | 4.27 | – | – | – | – | – | – | – | – | – | 6.31 | – | – | –
N[C@H](C(=O)O)c1cc(O)no1 [IBOTENIC ACID] | 5.49 | 5.76 | < 4.00 | 4.66 | < 4.00 | – | < 4.00 | – | 5.61 | < 4.00 | < 4.00 | – | – | – | –
O=C(O)[C@H]1Cc2c(O)noc2CN1 | < 4.00 | – | – | < 4.00 | 6.33 | – | 6.08 | < 4.00 | 5.00 | 6.44 | 6.19 | – | 4.65 | – | –
O=C(O)C1NCCc2c1o[nH]c2=O (racemic) | < 4.00 | 4.53 | – | < 4.00 | 6.43 | 4.08 | 5.34 | < 4.00 | 5.35 | 6.74 | 4.87 | 6.97 | 4.46 | < 3.00 | 3.20

— ChEMBL document CHEMBL1629540 (J Med Chem, 2010)
